This is an account of results in ChEMBL document CHEMBL1150692, “Isolation and synthesis of a new bioactive ellagic acid derivative from Combretum yunnanensis” (J Nat Prod, 2003).

As a reminder, the IC50 is the point on the concentration scale where inhibition reaches its midpoint.

In brackets after ≈: the same amount, converted by molar mass.

The target of one data set is Protease (Human immunodeficiency virus 1, UniProt Q9YQ12). In words: Inhibition of HIV1 protease.
Another data set has as its system KB. Kind of data set: Cytotoxicity against human KB cells after 3 days by MTT assay. It counts as functional, cell-based. Particulars: 72 h. Put shortly:
(§1)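 Incubated with sample at 37 °C for 3 or 4 days; viable cell number then estimated by MTT colorimetric assay.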

For another data set, the system named is HeLa. Kind of data set: Cytotoxicity against human HeLa cells after 3 days by MTT assay. The format is functional, cell-based. Particulars: 72 h. Put shortly:
as §1
On the technique in general: Formazan colour is commonly taken as a measure of viable cells.

The test system of data set [1] is K562. Kind of data set: Cytotoxicity against human K562 cells after 3 days by MTT assay. The format is functional, cell-based. The settings on record: K562, 72 h. Put shortly: as §1
Data set [2] concerns P388. In words: Cytotoxicity against adriamycin-resistant mouse P388 cells after 3 days by MTT assay. The format is functional, cell-based. The settings on record: P388, 72 h. Put shortly: as §1
A further data set has as its system Mus musculus. Kind of data set: Toxicity in mouse at 100 mg/kg, ip. The format is organism-based. Details: dose 100 mg/kg, route intraperitoneal. The settings on record: in vivo.
For a further data set, the system named is B16. In words: Cytotoxicity against mouse B16 cells after 3 days by MTT assay. It counts as functional, cell-based. Particulars: B16, 72 h. Put shortly:
as §1

Data set [3] concerns K562. In words: Cytotoxicity against adriamycin-resistant human K562 cells after 3 days by MTT assay. It counts as functional, cell-based. Particulars: K562, 72 h. The method, boiled down: as §1
Data set [4] relates to P388. In words: Cytotoxicity against mouse P388 cells after 3 days by MTT assay. The settings on record: P388, 72 h. It counts as functional, cell-based. The method, boiled down: as §1

Chain of Protease (Q9YQ12 whole entry): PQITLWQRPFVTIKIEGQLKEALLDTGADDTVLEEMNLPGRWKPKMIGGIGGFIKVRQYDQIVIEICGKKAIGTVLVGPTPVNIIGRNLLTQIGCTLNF

For the compound `CC(=O)O[C@@H]1[C@@H](O)[C@@H](O)[C@H](Oc2cc3c(=O)oc4c(O)c(O)cc5c(=O)oc(c2O)c3c45)O[C@H]1C`, the half-inhibitory concentration (IC50) at Protease is 22.4 µM; in the data set on KB, 61 mg/L (≈ 124 µM); in the data set with HeLa it was 76 mg/L (≈ 155 µM); in the data set on K562 [1] it was 80 mg/L (≈ 163 µM); with P388 [2], 19 mg/L (≈ 38.7 µM); in the data set with B16, 52 mg/L (≈ 106 µM). For the same compound, the IC50 with K562 [3] is 56 mg/L (≈ 114 µM); in the data set on P388 [4] it was 52 mg/L (≈ 106 µM). For the same compound, in the data set on Mus musculus, the Activity result is “Non-toxic”.
For `C[C@@H]1O[C@@H](Oc2cc3c(=O)oc4c(O)c(O)cc5c(=O)oc(c2O)c3c45)[C@H](O)[C@H](O)[C@H]1O` [ESCHWEILENOL C], the IC50 against Protease is 10.7 µM; with KB, 98 mg/L (≈ 219 µM); with HeLa it was 86.5 mg/L (≈ 193 µM); in the data set on K562 [1], 82 mg/L (≈ 183 µM); in the data set on P388 [2], 53 mg/L (≈ 118 µM); with B16 it was 88 mg/L (≈ 196 µM). The IC50 in the data set on K562 [3] is 67 mg/L (≈ 149 µM); in the data set on P388 [4] it was 62 mg/L (≈ 138 µM).
